Reference: ChEMBL document CHEMBL3352174, “Identification of a New RXRα Antagonist Targeting the Coregulator-Binding Site” (ACS Med Chem Lett, 2014)
Changes are numbered by the printed parent chain. Active and inactive are the calls of the source. The rule behind the calls is not given here.

How the values were obtained:
[1] = molecular target: T1, Retinoic acid receptor RXR-alpha (Homo sapiens) (UniProt P19793); test: Antagonist activity against Myc-tagged RXRalpha ligand binding domain (unknown origin) expressed in human MCF7 cells assessed as inhibition of 9-cis-RA-induced receptor transactivation at 10 uM after 18 hrs by luciferase reporter gene based mammalian one-hybrid assay; format: cell-based
T1 sequence (whole entry): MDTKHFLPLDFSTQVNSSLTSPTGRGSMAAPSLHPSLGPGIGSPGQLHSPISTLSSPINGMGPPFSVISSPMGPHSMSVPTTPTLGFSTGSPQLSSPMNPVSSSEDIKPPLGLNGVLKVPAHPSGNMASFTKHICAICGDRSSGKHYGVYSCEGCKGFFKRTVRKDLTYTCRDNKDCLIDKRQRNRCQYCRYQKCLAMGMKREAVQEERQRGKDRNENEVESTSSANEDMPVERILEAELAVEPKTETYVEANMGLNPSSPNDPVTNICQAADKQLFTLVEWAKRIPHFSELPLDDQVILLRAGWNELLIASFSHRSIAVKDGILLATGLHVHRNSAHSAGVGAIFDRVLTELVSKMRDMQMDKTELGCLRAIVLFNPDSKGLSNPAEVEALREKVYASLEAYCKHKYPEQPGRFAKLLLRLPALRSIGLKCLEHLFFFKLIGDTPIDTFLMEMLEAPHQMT
In short: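 MCF-7 cells co-transfected with pG5-Luc reporter and pBind-RXRα-LBD. […] Read-out was dual-luciferase, with firefly normalized to Renilla for transfection efficiency. Single-concentration tests used 10 μM. Mean ± SD.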

[2] = molecular target: T1, Retinoic acid receptor RXR-alpha (Homo sapiens); test: Antagonist activity against RXRalpha in human pancreatic cancer cells assessed as inhibition of AKT phosphorylation at 5 and 10 uM after 24 hrs by Western blotting method; format: cell-based; settings: Cancer cell lines
[3] = molecular target: T1, Retinoic acid receptor RXR-alpha (Homo sapiens); test: Antagonist activity against RXRalpha in TNFalpha-stimulated human A549 cells assessed as inhibition of AKT phosphorylation at 5 and 10 uM pre-treated for 24 hrs before TNFalpha addition in presence of RXRalpha siRNA by Western blotting method; format: cell-based
In short: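 A549 cells were transfected with RXRα siRNA or control siRNA for 48 h. They were then treated with compound for 24 h, followed by TNFα (20 ng/mL) for 30 min. Lysates were analyzed by Western blot for AKT activation and PARP cleavage.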

[4] = molecular target: T1, Retinoic acid receptor RXR-alpha (Homo sapiens); test: Antagonist activity against RXRalpha in human A549 cells assessed as inhibition of AKT phosphorylation at 5 and 10 uM after 24 hrs by Western blotting method; format: cell-based
In short: (§1)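 A549 or HepG2 cells were exposed to compound for 24 h, then with or without TNFα (20 ng/mL) for 30 min more. Lysates were immunoblotted for AKT activation. One of three to five similar experiments shown.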

[5] = molecular target: T1, Retinoic acid receptor RXR-alpha (Homo sapiens); test: Antagonist activity against RXRalpha in TNFalpha-stimulated human PC3 cells assessed as inhibition of AKT phosphorylation at 5 and 10 uM pre-treated for 24 hrs before TNFalpha addition by Western blotting method; format: cell-based; settings: PC-3
A549 = test: Induction of apoptosis in human A549 cells assessed as PARP cleavage at 5 and 10 uM by immunoblotting method; format: functional, cell-based
In short: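 A549 or HepG2 cells were treated with compound for 24 h, with or without subsequent TNFα (20 ng/mL) for 30 min. Lysates were immunoblotted for PARP cleavage as the apoptosis marker. One of three to five similar experiments shown.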

[6] = tested on: T2, Retinoic acid receptor RXR-alpha (Homo sapiens), P19793 [V298S]; test: Antagonist activity against RXRalpha V298S mutant (unknown origin) expressed in human HEK293T cells assessed as inhibition of 9-cis-RA-induced receptor transactivation at 1 to 10 uM after 18 hrs by luciferase reporter gene based mammalian one-hybrid assay; format: cell-based; settings: HEK-293T
T2 sequence (whole entry): T1 sequence (whole entry) with V298S
In short: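 HEK-293T cells co-transfected with pG5-Luc and an RXRα mutant vector (V298S as pBind fusion; A272W, C432W LBP mutants). […] Luciferase read-out. Mean ± SD.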

[7] = molecular target: T1, Retinoic acid receptor RXR-alpha (Homo sapiens); test: Antagonist activity against RXRalpha in TNFalpha-stimulated human HepG2 cells assessed as inhibition of AKT phosphorylation at 5 and 10 uM pre-treated for 24 hrs before TNFalpha addition by Western blotting method; format: cell-based; in short: as §1
[8] = molecular target: T3, Retinoic acid receptor RXR-alpha (Homo sapiens, UniProt P19793); test: Antagonist activity against Myc-tagged RXRalpha ligand binding domain (unknown origin) expressed in human HEK293T cells assessed as inhibition of 9-cis-RA-induced receptor transactivation after 18 hrs by luciferase reporter gene based mammalian one-hybrid assay; format: cell-based, HEK-293T
T3 sequence (P19793 whole entry): T1 sequence (whole entry)
In short: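 HEK293T cells co-transfected with pG5-Luc and pBind-RXRα-LBD. […] Luciferase reporter activity measured. Mean ± SD.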

[9] = molecular target: T4, Retinoic acid receptor RXR-gamma (Homo sapiens) (UniProt P48443); test: Antagonist activity against RXRgamma ligand binding domain (unknown origin) expressed in human HEK293T cells assessed as inhibition of 9-cis-RA-induced receptor transactivation at 2 and 10 uM after 18 hrs by luciferase reporter gene based mammalian one-hybrid assay; format: cell-based; settings: HEK-293T
T4 sequence (whole entry): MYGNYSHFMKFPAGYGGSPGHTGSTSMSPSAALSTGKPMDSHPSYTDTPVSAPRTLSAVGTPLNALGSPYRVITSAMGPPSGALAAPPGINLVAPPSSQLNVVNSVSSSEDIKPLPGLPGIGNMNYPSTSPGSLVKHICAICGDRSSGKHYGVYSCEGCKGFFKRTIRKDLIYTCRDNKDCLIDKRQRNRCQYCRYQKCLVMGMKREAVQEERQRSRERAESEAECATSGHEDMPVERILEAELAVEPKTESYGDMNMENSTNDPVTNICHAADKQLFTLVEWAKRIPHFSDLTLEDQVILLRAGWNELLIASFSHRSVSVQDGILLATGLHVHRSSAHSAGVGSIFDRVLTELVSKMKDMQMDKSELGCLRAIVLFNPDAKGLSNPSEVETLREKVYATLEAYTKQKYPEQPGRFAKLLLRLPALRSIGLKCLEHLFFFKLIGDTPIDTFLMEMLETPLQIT

[10] = molecular target: Retinoic acid receptor gamma (Homo sapiens) (UniProt P13631); test: Antagonist activity against RARgamma ligand binding domain (unknown origin) expressed in human MCF7 cells assessed as inhibition of ATRA-induced receptor transactivation at 10 uM after 18 hrs by luciferase reporter gene based mammalian one-hybrid assay
Chain of Retinoic acid receptor gamma (Homo sapiens) (P13631 whole entry, looked up, the tested form may be a part): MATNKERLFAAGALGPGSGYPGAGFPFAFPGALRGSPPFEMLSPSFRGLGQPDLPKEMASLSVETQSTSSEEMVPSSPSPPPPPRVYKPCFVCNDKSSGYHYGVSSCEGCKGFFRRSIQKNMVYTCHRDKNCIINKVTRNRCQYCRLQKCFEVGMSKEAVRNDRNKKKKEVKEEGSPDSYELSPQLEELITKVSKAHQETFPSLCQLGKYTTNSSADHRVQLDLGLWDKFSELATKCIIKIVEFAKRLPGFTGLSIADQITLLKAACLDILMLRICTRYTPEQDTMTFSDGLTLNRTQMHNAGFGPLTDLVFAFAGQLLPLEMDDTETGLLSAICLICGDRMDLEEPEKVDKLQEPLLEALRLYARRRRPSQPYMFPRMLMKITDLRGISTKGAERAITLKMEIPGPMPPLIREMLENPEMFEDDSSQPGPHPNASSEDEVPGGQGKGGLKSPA

SMILES: Cc1cc(=O)oc2c(/C=N/NC(=O)CSc3nc4ccccc4s3)c(O)ccc12
- inhibition [1]: Active
- inhibition [2]: Active
- inhibition [3]: inactive
- inhibition [4]: Dose-dependent effect
- inhibition [5]: Active
- Activity (A549): Active
- inhibition [6]: inactive
- inhibition [7]: Active
- IC50 [8]: 2450 nM
- inhibition [9]: Active
- inhibition [10]: Active
